Assay results from BindingDB's records for doi:10.1016/j.bmc.2012.11.002 (China Pharmaceutical University, 2012).

These compounds were tested against Tissue factor (Homo sapiens, UniProt P13726) (assay: Inhibition of tissue factor procoagulant activity in LPS-stimulated human THP1 cells preincubated for 1 hr before LPS addition measured after 5 hrs).
Outline: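 THP-1 cells grown in RPMI-1640 with 10% heat-inactivated FCS, 37 °C, 5% CO2. Cells at 1 × 10⁶/mL pretreated 1 h with compound or 0.1% DMSO vehicle, then given 500 ng/mL LPS for 5 h. Cells were pelleted, resuspended, frozen/thawed three times, and the lysate incubated with prothrombin complex plus CaCl₂ (pH 7.3) 15 min at 37 °C. Factor Xa chromogenic substrate (0.5 mM) with EDTA was added and A405 read.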

Tissue factor, sequence (P13726 whole entry): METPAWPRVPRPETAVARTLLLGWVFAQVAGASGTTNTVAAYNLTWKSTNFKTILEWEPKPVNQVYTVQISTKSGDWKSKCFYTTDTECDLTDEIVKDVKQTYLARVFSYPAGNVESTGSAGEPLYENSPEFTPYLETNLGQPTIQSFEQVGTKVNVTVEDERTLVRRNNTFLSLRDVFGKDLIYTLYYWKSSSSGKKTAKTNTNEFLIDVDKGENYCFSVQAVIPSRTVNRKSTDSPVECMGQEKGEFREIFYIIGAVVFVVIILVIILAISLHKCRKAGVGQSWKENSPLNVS

Row | IC50 | Structure (SMILES)
1 | 17 nM | COc1cc2c(cc1OC)[C@@H]1Cc3ccc(OC)c(O[C@@H]4O[C@H](CO)[C@@H](O)[C@H](O)[C@H]4O)c3CN1CC2
2 | 152 nM | COc1cc2c(cc1OC)[C@@H]1Cc3ccc(O)c(OC)c3CN1CC2 [(-)-Corydalmine]
3 | 3.8 nM | COc1ccc2c(c1OC(=O)/C=C/c1ccccc1)CN1CCc3cc4c(cc3C1C2)OCO4 (centres undefined)
4 | 23 nM | COc1cc2c(cc1OC)[C@@H]1Cc3ccc(OC)c(OC)c3CN1CC2 [(-)-Tetrahydropalmatine]
5 | 969 nM | COc1ccc2c(c1OC)CN1CCc3cc(O)c(O)cc3C1C2 (centres undefined)
6 | 202 nM | COc1cc(/C=C/C(=O)Oc2c(OC)ccc3c2CN2CCc4cc5c(cc4C2C3)OCO5)ccc1OC(C)=O (centres undefined)
7 | 8.8 nM | COc1ccc2c(c1O[C@@H]1O[C@H](CO)[C@@H](O)[C@H](O)[C@H]1O)CN1CCc3cc4c(cc3[C@H]1C2)OCO4
8 | 39 nM | COc1ccc2c(c1O[C@@H]1O[C@H](CO)[C@@H](O)[C@H](O)[C@H]1O)CN1CCc3cc4c(cc3[C@@H]1C2)OCO4
9 | 13 nM | COc1cc2c(cc1OC)[C@H]1Cc3ccc(OC)c(O[C@@H]4O[C@H](CO)[C@@H](O)[C@H](O)[C@H]4O)c3CN1CC2
10 | 555 nM | COc1ccc2c(c1OC(=O)c1ccccc1OC(C)=O)CN1CCc3cc4c(cc3C1C2)OCO4 (centres undefined)
11 | 1500 nM | CCCCCC(=O)Oc1c(OC)ccc2c1CN1CCc3cc4c(cc3C1C2)OCO4 (centres undefined)

Second part, the compound before the results:

Row | Structure (SMILES) | IC50
12 | COc1ccc2c(c1OC(=O)c1ccccc1)CN1CCc3cc4c(cc3C1C2)OCO4 (centres undefined) | 377 nM
13 | CCC(=O)Oc1c(OC)ccc2c1CN1CCc3cc4c(cc3C1C2)OCO4 (centres undefined) | 119 nM
14 | COc1ccc2c(c1O)CN1CCc3cc4c(cc3[C@@H]1C2)OCO4 | 36 nM
15 | COc1ccc2c(c1O)CN1CCc3cc4c(cc3[C@H]1C2)OCO4 [R-(+)-Tetrahydroberberrubine] | 6.8 nM
16 | COc1cc2c(cc1OC)C1Cc3ccc(OC)c(O)c3CN1CC2 (centres undefined) | 187 nM
17 | COc1ccc2c(c1OC(C)=O)CN1CCc3cc4c(cc3C1C2)OCO4 (centres undefined) | 63 nM
18 | COc1cc2c(cc1OC)C1Cc3ccc(OC)c(OC)c3CN1CC2 (centres undefined) [2,3,9,10-Tetramethoxy-5,8,13,13a-tetrahydro-6H-isoquino[3,2-a]isoquinoline] | 15 nM
19 | COc1ccc2c(c1OC)CN1CCc3cc4c(cc3C1C2)OCO4 (centres undefined) [9,10-dimethoxy-5,8,13,13a-tetrahydro-6H-[1,3]dioxolo[4,5-g]isoquino[3,2-a]isoquinoline] | 8.4 nM
